What all share (type): cell-based, human
In series [1] the test system is NF-κB. As to the kind of experiment: NF-κB luciferase reporter assay, antagonists with TNFα stimulation. The following applies: for effect on NF-κB expression / effect on NF-κB pathway activity / mode of action on NF-κB signaling: TNFα stimulated, 24 h; for effect on NF-κB pathway activity: at low micromolar concentrations; for EC50: Homo sapiens, HEK293, 24 h, read-out: EC50 (NF-kB reporter).

Another series concerns HEK293 cells. The following applies: for IC50: Homo sapiens, HEK293, 24 h, read-out: IC50 (cell viability).
Series [2] deals with NF-κB. Briefly: NF-κB luciferase reporter assay, agonists without TNFα. The following applies: HEK293 reporter cells, no TNFα, 24 h. Summed up: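 HEK293 stable NF-κB GFP-luciferase reporter line grown in DMEM with 10% FBS and 1% pen/strep at 37°C, 5% CO2. Seeded 1x10^4/well (96-well) or 1x10^3/well (384-well) 12 h before dosing across a concentration range in fresh medium, with vehicle-only controls. Incubated 24 h, then luminescence read. Drug/vehicle luminescence ratio plotted against log10 concentration to derive EC50. Triplicate or quadruplicate doses, ≥3 experiments.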

For another series, the system named is MAF1329 ependymoma cells.
[3] abbreviates: at low or mid-range micromolar concentrations.
Where [4] appears, read: at low micromolar concentrations.

Like-named read-outs stand apart in the source and are kept apart here. Residues, ends and D or L forms follow the SMILES beside them. *: point of attachment. Cbz = O=C(OCc1ccccc1)*; OtBu = CC(C)(C)O* Where only a bound is given, the exact number is not on record here.

For `Cc1ccc(S(=O)(=O)/C=C/C#N)cc1` [BAY 11–7082], the “effect on NF-κB expression” value in the series with NF-κB [1] (setting [3]) is listed as “agonistic effect”. Besides, the cytotoxic effect entry with HEK293 cells was “no cytotoxic effect”.

Turning to `CC(C)(C)c1ccc(S(=O)(=O)/C=C/C#N)cc1` [BAY 11–7085], the “effect on NF-κB expression” value in the series on NF-κB [1] (setting [3]) was “agonistic effect”. Further, the cytotoxic effect result in the series with HEK293 cells was “no cytotoxic effect”.

As to `CCNC(=O)[C@H]1O[C@@H](n2cnc3c(N)nc(NCCc4ccc(CCC(=O)O)cc4)nc32)[C@H](O)[C@@H]1O` [CGS 21680], the NF-κB agonist effect result in the series with NF-κB [2] was “no effect”.

As to `Br.Cc1cc2nc(NCCCO)n(CC(=O)c3cc(C(C)(C)C)c(O)c(C(C)(C)C)c3)c2cc1C` [CID 2858522], the “effect on NF-κB expression” value in the series with NF-κB [1] (setting [3]) is on record as “agonistic effect”. For the same molecule, the cytotoxic effect result with HEK293 cells is given as “no cytotoxic effect”.

In the case of `COc1cc(O)cc(O)c1C(=O)/C=C/c1ccccc1` [Cardamonin], the “effect on NF-κB pathway activity” value in the series on NF-κB [1] was “act as agonists and increased pathway activity”. In addition, the “effect on cell viability” value with HEK293 cells (setting [4]) is “without effecting cell viability”. For the same molecule, the “change in cell viability of MAF1329” value in the series on MAF1329 ependymoma cells (C11orf95-RELA fusion positive ependymoma cell culture) was “no change in cell viability”.

By EC50 is commonly meant the concentration at which the effect is half-maximal. One may read the IC50 as the midpoint of a concentration-inhibition curve. As to `CC1=C(O)C(=O)C=C2C1=CC=C1[C@@]2(C)CC[C@@]2(C)[C@@H]3C[C@](C)(C(=O)O)CC[C@]3(C)CC[C@]12C` [Celastrol], in the series with NF-κB [1], the EC50 was 82 nM. In addition, the “effect on NF-κB pathway activity” value in the series on NF-κB [1] is “act as agonists and increased pathway activity”. The IC50 amounted to 0.475 µM in the series with HEK293 cells and 1700 nM in the series on MAF1329 ependymoma cells (Homo sapiens, read-out: IC50 (cell viability of MAF1329)). Besides, in the series with HEK293 cells (setting [4]), the “effect on cell viability” value is recorded as “without effecting cell viability”.

In the case of `O=C(c1ccc(Nc2nccc(-c3cc4ccccc4s3)n2)cc1)N1CCC(N2CCCC2)CC1` [IKK-16], the “effect on NF-κB expression” value in the series with NF-κB [1] (HEK-293 reporter cells) is given as “no specific effect”. Also, the “effect on cell viability” value in the series on HEK293 cells is on record as “no specific effect”.

For the molecule `O=C(Nc1cc(C(F)(F)F)cc(C(F)(F)F)c1)c1cc(Cl)ccc1O` [IMD 0354], the “mode of action on NF-κB signaling” value with NF-κB [1] (HEK-293 reporter cells) is listed as “work antagonistically”. Besides, the EC50 with NF-κB [1] was found to be 292 nM. In addition, the IC50 in the series on HEK293 cells was 1.56 µM. Besides, the “effect on cell viability” value in the series with HEK293 cells (at low concentrations) is “did not result in a decrease of cell viability”.

For `O=c1cc(-c2ccc(O)c(O)c2)oc2cc(O)cc(O)c12` [Luteolin], in the series on NF-κB [1] (HEK-293 reporter cells), the “effect on NF-κB expression” value was “no specific effect”. In addition, the EC50 in the series with NF-κB [1] was determined as 35000 nM. Moreover, the IC50 with HEK293 cells was above 100 µM.

As for `C[C@]1(CO)CN(c2cc(C(=O)Nc3ccc4c(c3)-c3c(c(C(N)=O)nn3-c3ccc(F)cc3)CC4)c(Cl)cn2)C[C@@]1(C)CO` [PF-184], the “mode of action on NF-κB signaling” value in the series on NF-κB [1] (HEK-293 reporter cells) is “work antagonistically”. The “effect on cell viability” value in the series on HEK293 cells is recorded as “did not result in a decrease of cell viability”.

As for `CC[C@H](C)[C@H](NC(=O)OCc1ccccc1)C(=O)N[C@@H](CCC(=O)OC(C)(C)C)C(=O)N[C@@H](C)C(=O)N[C@H](C=O)CC(C)C` [PSI] (Cbz-IE(OtBu)AL-aldehyde), the “effect on NF-κB pathway activity” value in the series on NF-κB [1] is “act as agonists and increased pathway activity”. The “effect on cell viability” value in the series on HEK293 cells is given as “without effecting cell viability”.

For the molecule `Oc1cc(O)cc(/C=C/c2ccc(O)c(O)c2)c1` [Piceatannol], the EC50 in the series on NF-κB [1] is above 100000 nM. Besides, in the series on NF-κB [1] (setting [3]), the “effect on NF-κB expression” value is listed as “agonistic effect”. Also, in the series with HEK293 cells, the cytotoxic effect result is “no cytotoxic effect” and the IC50 was above 100 µM.

With `CS(=O)(=O)N1CCN(Cc2cc3nc(-c4cccc5[nH]ncc45)nc(N4CCOCC4)c3s2)CC1` [Pictalisib, 2-(1 H -Indazol-4-yl)-6-(4-methanesulfonyl-piperazin-1-ylmethyl)-4-morpholin-4-yl-thieno[3,2-d]pyrimidine], in the series on NF-κB [1], the EC50 was 4270 nM. Moreover, the IC50 in the series with HEK293 cells amounted to 7.47 µM.

Take `CC(=O)O[C@@]12C[C@@H](C)[C@@]3(O)[C@@H](C=C(CO)C[C@]4(O)C(=O)C(C)=C[C@@H]34)[C@@H]1C2(C)C` [Prostratin]: the “concentration at which NF-κB agonist activity was seen” value with NF-κB [2] is 1000 nM.

For the molecule `[O-][S+](c1ccccc1)c1ccc2nnnn2n1` (stereo not drawn) [Ro106–9920], the “effect on cell viability” value with HEK293 cells is recorded as “did not result in a decrease of cell viability”.

For `NC(=O)Nc1sc(-c2ccc(F)cc2)cc1C(N)=O` [TCPA-1, 2-[(Aminocarbonyl)amino]-5-(4-fluorophenyl)-3-thiophenecarboxamide], the EC50 with NF-κB [1] is below 1 nM. In addition, the “effect on cell viability” value in the series with HEK293 cells (at low concentrations) is recorded as “did not result in a decrease of cell viability”.

Consider `C=C(C)[C@@H]1CC[C@]2(C(=O)O)CC[C@]3(C)[C@H](CC[C@@H]4[C@@]5(C)CC[C@H](O)C(C)(C)[C@@H]5CC[C@]43C)[C@@H]12` [betulinic acid, Betulinic acid], for which, in the series on NF-κB [2], the “concentration at which NF-κB agonist activity was seen” value is 100,000 nM.

Source of the values: article PMC8867604 (European journal of pharmacology, 2020).
